The results in this text go back to ChEMBL document CHEMBL3351261, “Induction of intrinsic apoptosis pathway in colon cancer HCT-116 cells by novel 2-substituted-5,6,7,8-tetrahydronaphthalene derivatives” (Eur J Med Chem, 2014).

What is called IC50 is the point on the concentration scale where inhibition reaches its midpoint. Lower therefore signals greater potency in that assay.

The nature of test [1]: Cytotoxicity against human HCT116 cells after 48 hrs by MTT method. The test is classed as functional, cell-based. As to conditions: HCT-116, 48 h. Background: Tetrazolium dyes change colour on reduction, which living cells bring about.
In test [2] the test system is MCF7. Briefly: Cytotoxicity against human MCF7 cells after 48 hrs by MTT method. The test is classed as functional, cell-based. As to conditions: MCF7, 48 h.
In test [3] the test system is HeLa. Briefly: Cytotoxicity against human HeLa cells after 48 hrs by MTT method. It is filed as functional, cell-based.
In test [4] the test system is HepG2. Briefly: Cytotoxicity against human HepG2 cells after 48 hrs by MTT method. The test is classed as functional, cell-based. As to conditions: HepG2, 48 h.
Test [5] relates to HCT-116. Briefly: Induction of apoptosis in human HCT116 cells assessed as increase in caspase-3 level relative to control. It is filed as functional, cell-based. The gist of the method: (§1)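 HCT-116 cells, treated or untreated, were lysed (pH 7.4) and cleared at 14,000× g, 15 min, 4 °C. Kit-based read-outs: total caspases via Red-VAD-FMK fluorescence (Ex 540/Em 570 nm); caspase-3 colorimetric at 405 nm; caspase-9 via LEHD-pNA cleavage, pNA at 405 nm. Results are fold over untreated cells.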

For test [6], the system named is HCT-116. Briefly: Induction of apoptosis in human HCT116 cells at IC50 by acridine orange/ethidium bromide staining-based fluorescence microscopy. The test is classed as functional. The gist of the method:
(§2)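 Treated and untreated HCT-116 cells were stained with acridine orange/ethidium bromide (each 100 µg/ml mix in PBS) and examined under fluorescence microscopy, blinded. Cells with yellow condensed or fragmented nuclei were counted as apoptotic; bright orange chromatin in round nuclei was counted as necrotic. Each is reported as % of the dead-cell population.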

Test [7] deals with HCT-116. Briefly: Induction of DNA fragmentation in human HCT116 cells at IC50 after 30 mins relative to control. The test is classed as functional. In short, it runs like this:
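HCT-116 cells, treated or untreated, were resuspended in TE buffer (10 mM Tris, 1 mM EDTA, pH 8.0) and lysed 30 min in 5 mM Tris, 20 mM EDTA, 0.5% Triton X-100, pH 8.0. Fragmented DNA (supernatant) was separated from intact chromatin (pellet) by centrifugation and quantified with diphenylamine reagent. % fragmentation = supernatant DNA / pellet DNA; three measurements, mean ± SD.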

In test [8] the test system is HCT-116. Briefly: Induction of apoptosis in human HCT116 cells assessed as increase in caspase-9 level relative to control. It is filed as functional, cell-based. The gist of the method:
as §1

Test [9] concerns HCT-116. Briefly: Induction of necrosis in human HCT116 cells at IC50 by acridine orange/ethidium bromide staining-based fluorescence microscopy. It is filed as functional. In short, it runs like this:
as §2

The subject of test [10] is HCT-116. Briefly: Induction of apoptosis in human HCT116 cells assessed as reduction of mitochondrial membrane potential after 2 hrs by JC-1 staining-based fluorescence assay. It is filed as functional, cell-based. The gist of the method: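 HCT-116 cells in 96-well plates were preloaded with 10 µg/ml JC-1 in HBSS for 30 min at 37 °C, then incubated with or without compound for 2 h at 37 °C. The 590/527 nm emission ratio was read at zero time and at 2 h and expressed as % of the zero-time reading. CCCP served as positive control; mean of three readings ± SD.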

Test [11] relates to HCT-116. Briefly: Induction of apoptosis in human HCT116 cells assessed as increase in total caspase level relative to control. It is filed as functional, cell-based. The gist of the method: as §1
In test [12] the test system is HCT-116. Briefly: Induction of apoptosis in human HCT116 cells assessed as cytochrome C accumulation by immunoblotting analysis. It is filed as functional, cell-based. The gist of the method:
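HCT-116 cells were lysed in ice-cold buffer (pH 7.4) with NP40, Triton X-100 and protease/phosphatase inhibitors, then cleared at 14,000× g for 15 min at 4 °C; protein was measured by BCA. Soluble protein (20 µg) was dot-blotted on nitrocellulose and probed for cytochrome c, detected with HRP anti-goat antibody and OPD. Dot colour intensity is given as mean % of three replicates.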
Background: A western blot detects proteins with antibodies after separation by electrophoresis.

Values after ≈ are worked out from the molar mass of the structure shown. Active and inactive are the calls of the source. The rule behind the calls is not given here.

Take `COc1ccc(N/C=C\C(=O)c2ccc3c(c2)CCCC3)cc1`: the IC50 in test [1] was found to be 31.8 µg/mL (≈ 103 µM); in test [2], 43.1 µg/mL (≈ 140 µM); in [3], 46.1 µg/mL (≈ 150 µM); in test [4], 31.8 µg/mL (≈ 103 µM).
For `CC(=O)Nc1ccc(-c2ccc3c(c2)CCCC3)oc1=O`, the IC50 was found to be 8.4 µg/mL (≈ 29.6 µM) in test [1], 20.9 µg/mL (≈ 73.8 µM) in [2], 30.4 µg/mL (≈ 107 µM) in test [3] and 45.3 µg/mL (≈ 160 µM) in test [4]. In addition, the outcome in test [5] was inactive. In addition, the Activity in test [6] was 77%; in test [9], 0%. In addition, the result in test [7] and in test [8] was Active.
As for `CC(=O)O[C@H]1C(=O)[C@@]2(C)[C@H]([C@H](OC(=O)c3ccccc3)[C@]3(O)C[C@H](OC(=O)[C@H](O)[C@@H](NC(=O)c4ccccc4)c4ccccc4)C(C)=C1C3(C)C)[C@]1(OC(C)=O)CO[C@@H]1C[C@@H]2O` [PACLITAXEL], the IC50 worked out at 0.38 µg/mL (≈ 0.445 µM) in test [1], 0.61 µg/mL (≈ 0.714 µM) in test [2], 0.47 µg/mL (≈ 0.55 µM) in [3] and 0.59 µg/mL (≈ 0.691 µM) in [4]. Also, the Activity in [7] came out at 44%.
As for `O=C(/C=C\Nc1ccccc1)c1ccc2c(c1)CCCC2`, the IC50 in test [1] stood at 41.6 µg/mL (≈ 150 µM); in test [2], 32.2 µg/mL (≈ 116 µM); in test [3], 30.6 µg/mL (≈ 110 µM); in [4] it was 19.9 µg/mL (≈ 71.7 µM).
For `O=c1[nH]c(=O)c2c(-c3ccc4c(c3)CCCC4)ccnc2[nH]1`, the IC50 in test [1] amounted to 18.6 µg/mL (≈ 63.4 µM); in test [2], 24.4 µg/mL (≈ 83.2 µM); in [3] it was 29.1 µg/mL (≈ 99.2 µM); in test [4] it was 39.9 µg/mL (≈ 136 µM).
Regarding `c1cc(-c2ccc3c(c2)CCCC3)n2ncnc2n1`, the IC50 worked out at 2.1 µg/mL (≈ 8.39 µM) in test [1], 48.2 µg/mL (≈ 193 µM) in test [2], 21.8 µg/mL (≈ 87.1 µM) in test [3] and 15.9 µg/mL (≈ 63.5 µM) in test [4]. The result in [5], in test [7], in [10], in test [11] and in test [12] was Active. Further, the Activity in [6] is 77%; in test [9], 0%. Also, in [8], the outcome was inactive.
Turning to `CN(C)/C=C/C(=O)c1ccc2c(c1)CCCC2`, the IC50 in [1] was 18.9 µg/mL (≈ 82.4 µM); in [2], 29.3 µg/mL (≈ 128 µM); in test [3] it was 33.4 µg/mL (≈ 146 µM); in test [4], 22.3 µg/mL (≈ 97.2 µM).
Consider `O=C(/C=C\Nc1ccc([N+](=O)[O-])cc1)c1ccc2c(c1)CCCC2`, for which the IC50 in [1] was 6.8 µg/mL (≈ 21.1 µM); in test [2], 28.5 µg/mL (≈ 88.4 µM); in [3], 48.4 µg/mL (≈ 150 µM); in [4], 27.4 µg/mL (≈ 85 µM). In addition, the Activity in test [6] is given as 77%; in [9] it was 0%. Further, the outcome in [7], in [11] and in [12] was Active.
On to `O=C(/C=C/N1CCCCC1)c1ccc2c(c1)CCCC2`, for which the IC50 was determined as 35.4 µg/mL (≈ 131 µM) in test [1], 41.1 µg/mL (≈ 153 µM) in test [2], 35.6 µg/mL (≈ 132 µM) in test [3] and 39.1 µg/mL (≈ 145 µM) in test [4].
As for `O=C(Nc1ccc(-c2ccc3c(c2)CCCC3)oc1=O)c1ccccc1`, the IC50 in [1] was determined as 47.7 µg/mL (≈ 138 µM); in test [2], 27.5 µg/mL (≈ 79.6 µM); in [3], 38.3 µg/mL (≈ 111 µM); in test [4], 29.3 µg/mL (≈ 84.8 µM). For the same compound, the outcome in [11] and in [12] was Active.
For the compound `O=C(c1ccc2c(c1)CCCC2)c1coc2ccc(O)cc12`, the IC50 in test [1] was 9.5 µg/mL (≈ 32.5 µM); in test [2], 40.3 µg/mL (≈ 138 µM); in test [3] it was 41.6 µg/mL (≈ 142 µM); in test [4] it was 39.2 µg/mL (≈ 134 µM). Further, the Activity is reported as 77% in test [6] and 0% in test [9]. In addition, the outcome in [7] was Active. Also, the result in test [10] was inactive.
Consider `Cc1ccc(N/C=C\C(=O)c2ccc3c(c2)CCCC3)cc1`, for which the IC50 was 42.1 µg/mL (≈ 144 µM) in [1], 43.6 µg/mL (≈ 150 µM) in test [2], 28.7 µg/mL (≈ 98.5 µM) in test [3] and 42.7 µg/mL (≈ 147 µM) in [4].
As to `O=C(/C=C/N1CCOCC1)c1ccc2c(c1)CCCC2`, the IC50 stood at 7.2 µg/mL (≈ 26.5 µM) in test [1], 38.6 µg/mL (≈ 142 µM) in test [2], 41.2 µg/mL (≈ 152 µM) in test [3] and 18.2 µg/mL (≈ 67.1 µM) in [4]. The Activity turned out to be 77% in [6] and 0% in [9]. In addition, the result in test [7] was Active. Further, in test [10], the outcome was inactive.
As to `c1ccc(-c2cc3nccc(-c4ccc5c(c4)CCCC5)n3n2)cc1`, the IC50 in [1] came to 26.7 µg/mL (≈ 82 µM); in test [2], 19.9 µg/mL (≈ 61.2 µM); in test [3] it was 36.2 µg/mL (≈ 111 µM); in test [4], 37.6 µg/mL (≈ 116 µM).
In the case of `O=c1[nH]c(=S)[nH]c2nccc(-c3ccc4c(c3)CCCC4)c12`, the IC50 is 0.49 µg/mL (≈ 1.58 µM) in test [1], 18.2 µg/mL (≈ 58.8 µM) in test [2], 25.3 µg/mL (≈ 81.8 µM) in test [3] and 27 µg/mL (≈ 87.3 µM) in test [4]. The result in test [5], in [7], in test [10], in test [11], in [8] and in test [12] was Active. Besides, the Activity in [6] is reported as 77%; in test [9], 0%.
On to `O=C(c1ccc2c(c1)CCCC2)c1coc2c1cc(O)c1ccccc12`, for which the IC50 is 36.2 µg/mL (≈ 106 µM) in test [1], 48.7 µg/mL (≈ 142 µM) in test [2], 40.5 µg/mL (≈ 118 µM) in [3] and 31.7 µg/mL (≈ 92.6 µM) in [4].
`O=C(/C=C\Nc1ccc(Cl)cc1)c1ccc2c(c1)CCCC2`: the IC50 in [1] stood at 7.9 µg/mL (≈ 25.3 µM); in test [2] it was 28.7 µg/mL (≈ 92 µM); in [3], 19.9 µg/mL (≈ 63.8 µM); in [4], 30.3 µg/mL (≈ 97.2 µM). For the same compound, the Activity was determined as 77% in test [6] and 0% in [9]. Also, in test [7], the result was Active. Further, the result in test [10] was inactive.
